Data set [1] can be described thus: Cytotoxicity against human KBVIN cells assessed as decrease in cell viability after 72 hrs in presence of free radical scavenger NAc by MTT assay. It is filed as functional, cell-based. As to conditions: in the assay text read “SRB assay” for “MTT assay”. The method in brief: (§1)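 NQO1 dependency: cells co-treated for 72 h with test compound plus […] or 40 mM N-acetylcysteine. Viability read by SRB: TCA fixation, 0.04% sulforhodamine B staining, acetic acid wash, dye solubilized in 10 mM Tris base, absorbance at 515 nm. Results given as IC50 or mean ± SD; three independent measurements.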
For orientation: Formazan colour is commonly taken as a measure of viable cells.

Data set [2] deals with HeLa S3. The experiment in a line: Increase in ROS production in human HeLaS3 cells after 24 hrs in presence of H2O2 by DCFH-DA dye based flow cytometry. The data set is classed as functional, cell-based. (In general: A flow cytometer gives signals particle by particle.)
The species entered for data set [3] is Homo sapiens. The experiment in a line: Increase in ROS production in human KBVIN cells after 24 hrs in presence of H2O2 by DCFH-DA dye based flow cytometry. It is filed as functional, cell-based.
For data set [4], the system named is HeLa S3. Nature of the data set: Cytotoxicity against human HeLaS3 cells assessed as decrease in cell viability after 72 hrs in presence of NQO1 inhibitor dicoumarol by MTT assay. The data set is classed as functional, cell-based. As to conditions: HeLa S3, 72 h, in the assay text read “SRB assay” for “MTT assay”. The method in brief: as §1
In data set [5] the test system is HeLa S3. The experiment in a line: Induction of apoptosis in human HeLaS3 cells assessed as annexin V-positive cells at 1.8 uM after 72 hrs by annexin V-FITC/PI dual staining based flow cytometry relative to control. The data set is classed as functional. The method in brief:
(§2)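 Cells cultured overnight, then exposed in triplicate to 0.2, 0.6 or 1.8 μM or vehicle for 72 h. Annexin V-positive percentage given as mean ± SD of three independent experiments.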

In data set [6] the test system is HeLa S3. Nature of the data set: Induction of apoptosis in human HeLaS3 cells after 72 hrs by annexin V-FITC/PI dual staining based flow cytometry. The data set is classed as functional, cell-based. Summed up: as §2
Data set [7] concerns HeLa S3. Nature of the data set: Induction of apoptosis in human HeLaS3 cells assessed as increase in Bax expression levels after 72 hrs by Western blot analysis. It is filed as functional, cell-based. The method in brief: (§3)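 Sub-confluent cells at 1.5 × 10^5/mL treated 72 h in DMEM with 10% FBS at the indicated doses or 0.1% DMSO vehicle. Lysates immunoblotted for Bax, Bcl-2 and caspase-3, detected with HRP secondary antibodies and chemiluminescence. Band densities normalized to β-actin by densitometry; mean ± SD of three separate experiments.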

The subject of data set [8] is HeLa S3. The experiment in a line: Induction of apoptosis in human HeLaS3 cells assessed as annexin V-positive cells at 0.2 uM after 72 hrs by annexin V-FITC/PI dual staining based flow cytometry relative to control. The data set is classed as functional. Summed up:
as §2

For data set [9], the system named is HeLa S3. Nature of the data set: Cytotoxicity against human HeLaS3 cells assessed as decrease in cell viability after 72 hrs in presence of free radical scavenger NAc by MTT assay. The data set is classed as functional, cell-based. The settings on record: HeLa S3, 72 h, in the assay text read “SRB assay” for “MTT assay”. Summed up:
as §1

Data set [10] has as its system HeLa S3. The experiment in a line: Induction of apoptosis in human HeLaS3 cells assessed as decrease in Bcl-2 expression levels after 72 hrs by Western blot analysis. The data set is classed as functional, cell-based. Summed up: as §3
In general terms: Immunoblotting shows a protein as a band on a membrane.

Data set [11] has as its target T1, NAD(P)H dehydrogenase [quinone] 1 (Homo sapiens, UniProt P15559). The experiment in a line: Inhibition of NQO1 activity in human HeLaS3 cells incubated for 24 hrs measured every 20 secs for 5 mins. The data set is classed as cell-based.
A short description of data set [12]: Cytotoxicity against human KBVIN cells assessed as decrease in cell viability after 72 hrs in presence of NQO1 inhibitor dicoumarol by MTT assay. It is filed as functional, cell-based. The settings on record: in the assay text read “SRB assay” for “MTT assay”. Summed up: as §1
The species entered for data set [13] is Homo sapiens. Nature of the data set: Induction of mitochondrial membrane potential loss in human KBVIN cells after 24 hrs by MITO-ID MP dye based assay. The data set is classed as functional, cell-based. The method in brief: (§4)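 Cells plated at 2.5 × 10^5/mL and treated with 0.01–5 μM, CCCP as positive control or DMSO vehicle for 24 h at 37 °C. MITO-ID MP dye loaded in the dark for 30 min at 37 °C, then fluorescence read at Ex 490 nm and Em 590 nm.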

Data set [14] concerns HeLa S3. Nature of the data set: Induction of mitochondrial membrane potential loss in human HeLaS3 cells after 24 hrs by MITO-ID MP dye based assay. The data set is classed as functional, cell-based. The method in brief: as §4
In data set [15] the test system is HeLa S3. Nature of the data set: Induction of apoptosis in human HeLaS3 cells assessed as annexin V-positive cells at 0.6 uM after 72 hrs by annexin V-FITC/PI dual staining based flow cytometry relative to control. The data set is classed as functional. The method in brief:
as §2

Data set [16] is described as follows: Cytotoxicity against human EEC assessed as decrease in cell viability after 72 hrs by MTT assay. Summed up:
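Endometrial epithelial cells maintained in RPMI-1640 with 10% FBS at 37 °C, 5% CO2. Exposed 72 h to the indicated concentrations, proliferation assessed by MTT; inhibition (%) reported as mean ± SD of three independent experiments.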

Data set [17] concerns HeLa S3. Nature of the data set: Induction of apoptosis in human HeLaS3 cells assessed as increase in caspase-3 cleavage at 0.2 to 1.8 uM after 72 hrs by Western blot analysis. The data set is classed as functional, cell-based. The method in brief: as §3
Data set [18] has as its target T1, NAD(P)H dehydrogenase [quinone] 1. The experiment in a line: Inhibition of NQO1 activity in human KBVIN cells incubated for 24 hrs measured every 20 secs for 5 mins. It is filed as cell-based.

Activity calls are given as the source filed them. No cut-off for these calls is given here.

T1 sequence (P15559 whole entry): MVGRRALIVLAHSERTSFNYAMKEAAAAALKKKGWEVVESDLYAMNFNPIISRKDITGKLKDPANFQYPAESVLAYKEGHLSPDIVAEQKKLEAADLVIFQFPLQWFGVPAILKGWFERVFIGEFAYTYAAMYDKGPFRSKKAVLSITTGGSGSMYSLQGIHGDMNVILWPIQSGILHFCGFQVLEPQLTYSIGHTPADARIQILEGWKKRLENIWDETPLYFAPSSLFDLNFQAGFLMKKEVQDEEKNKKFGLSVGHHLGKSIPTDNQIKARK

A word on the IC50: it is the concentration needed to halve the response being measured. As to `CN1CCN(c2ccc(NC3=CC(=O)c4cccnc4C3=O)cc2)CC1`, the IC50 is greater than 3000 nM in [1]; greater than 3000 nM with HeLa S3 [4]; greater than 3000 nM in the data set on HeLa S3 [9]; 440 nM in data set [11]; greater than 3000 nM in [12]; 570 nM in [18]. Also, the Activity entry in the data set on HeLa S3 [2] was “Dose-dependent effect”; in the data set filed under Homo sapiens [3], “Dose-dependent effect”; in the data set with HeLa S3 [5], 66.3%; in the data set on HeLa S3 [6], “Dose-dependent effect”; with HeLa S3 [7], “Dose-dependent effect”; with HeLa S3 [8] it was 12.8%. The Activity result was “Dose-dependent effect” in the data set with HeLa S3 [10]; “Dose-dependent effect” in the data set filed under Homo sapiens [13]; “Dose-dependent effect” with HeLa S3 [14]; 27.6% in the data set on HeLa S3 [15]; “Non-Toxic” in [16]. For the same compound, the outcome in the data set with HeLa S3 [17] was Active.
Turning to `O=C1C=C(NCCc2c[nH]c3ccccc23)C(=O)c2ncccc21`, the Activity result in the data set on HeLa S3 [2], in the data set listed under Homo sapiens [3], in the data set filed under Homo sapiens [13] and with HeLa S3 [14] was “Dose-dependent effect” each time. The IC50 in data set [11] amounted to 6250 nM; in [18] it was 550 nM.
Turning to `CN1CCN(c2ccc(NC3=CC(=O)c4ncccc4C3=O)cc2)CC1`, the IC50 (in data set [1]; in the data set with HeLa S3 [4]; in the data set with HeLa S3 [9]; in [12]) was greater than 3000 nM throughout. Besides, the Activity result with HeLa S3 [2], in the data set listed under Homo sapiens [3], in the data set listed under Homo sapiens [13] and in the data set with HeLa S3 [14] was “Dose-dependent effect” throughout.
Turning to `COC(=O)/C=C/c1cccc(CNC2=CC(=O)c3ncccc3C2=O)c1`, the Activity result in the data set with HeLa S3 [2], in the data set listed under Homo sapiens [3], in the data set listed under Homo sapiens [13] and with HeLa S3 [14] was “Dose-dependent effect” each time. Further, the IC50 in data set [11] came out at 5250 nM; in [18], 530 nM.
